The text below walks through data of the RNAGym collection of RNA variant scans (doi:10.1101/gad.245936.114).

Variants at the floor of the assay were thinned out. A value given as a limit tells only on which side of the number the result lay.

B1: tRNA (parent)
chain: CUCUCGGUAGCCAAGUUGGUUUAAGGCGCAAGACUUUAAUUUAUCACUACGAAAUCUUGAGAUCGGGCGUUCGACUCGCCCCCGGGAGAUUUUUUCCUCGAGCAA

The variants in the data set derive from B1. In words: nonsense suppression (GFP-seq) (ratio to wild type); higher = more function; SUP4oc tRNA, yeast GFP reporter sort-seq. A digest of the protocol: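 Each variant's nonsense suppression (GFPSEQ) is a cell-share-weighted bin median GFP/RFP relative to the unmutated parent tRNA. Yeast with genome-integrated tRNA variants from a ~3% random-mutation library, a galactose-driven GFP ochre reporter and RFP were grown in raffinose/galactose medium with 80 mg/L adenine, then sorted into GFP/RFP bins for Illumina sequencing. Variants needed ≥100 reads and ≥30 cells.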
For the variant CUCACGGUAGUCAAGUUGGUUUAAGGCGCAAGAUUUUAAUUUAUCACUACGAAAUCUUGAGAUCGGGCGUUCGACUCGCCCCCGGGAGAUUUUUUCCUCGAGCAA [U4A C11U C34U], the nonsense suppression is ≤ 0.026. CUCACGGUUGCCAAGUUGGUUUAAGGCGCAAGACUUUAAUUUAUCACUACGAAAUCUUGAGAUCGGGCGUUCGACUCGCCCCCGGGAGAUUUUUUCCUCGAGCAA [U4A A9U]: the nonsense suppression turned out to be 0.2. The value for CUCACGGUAGCCAAGUUGGUUUAAGGCGCAAGACUUUAAUUUAUCACUACGAAAUCUUGAGAACGGGCGUUCGACUCGCCCCCGGGAGAUUUUUUCCUCGAGCAA [U4A U63A] was 0.155; that for CUCACGGUAGCCCAGUUGGUUUAAGGCGCAAGACUUUAAUUUAUCACUACGAAAUCUUGAGAUCGGGCGUUCGACUCGCCCCCGGGAGAUUUUUUCCUCGAGCAA [U4A A13C] was 0.294. Turning to CUCACGGUAGCCUAGUUGGUUUAAGGCGCAAGACUUUAAUUUAUCACUACGAAAUCUUGAGAUCGGGCGUUCGACUCGCCCCCGGGAGAUUUUUUCCUCGAGCAA [U4A A13U], the nonsense suppression was 0.18. In the case of CUCACGGUAGCCAAGUAGGUUCAAGGCGCAAGACUUUAAUUUAUCACUACGAAAUCUUGAGAUCGGGCGUUCGACUCGCCCCCGGGAGAUUUUUUCCUCGAGCAA [U4A U17A U22C] it was 0.0499; in that of CUUUCGGUAGCCAAGUUGGUUUAAGGCGCAAGACUUUAAUUUAUCACUACGAAAUCUUGAGAUCGGGCGUUCGACCCGCCCCCGGGAGAUUUUUUCCUCGAGCAA [C3U U76C], 0.17. Turning to CUUUCGGUAGCCAAGUUGGUUUAAGGCGCAAGACUUUAAUUUAUCACUACGAAAUCUUGAGAUCGGGCGUUCGACACGCCCCCGGGAGAUUUUUUCCUCGAGCAA [C3U U76A], the nonsense suppression turned out to be 0.0398. In the case of CUCACGUUAGCCAAGUUGGUUUAAGGCGCAAGACUUUAAUUUAUCACUACGAAAUCUUGAGAUCGGGCGUUCGACACGCCCCCGGGAGAUUUUUUCCUCGAGCAA [U4A G7U U76A] it was ≤ 0.026.

For the variant CUUUCGGUAGCCAAGUUGGUUUAAGGCGCAAGACUUUAAUUUAUCACUACGAAAUCUUGAGAACGGGCGUUCGACUCGCCCCCGGGAGAUUUUUUCCUCGAGCAA [C3U U63A], the nonsense suppression stood at 0.12. In the case of CUCACGGUAGCCAAGUUGAUUUAAGGCGCAUGACUUUAAUUUAUCACUACGAAAUCUUGAGGUCGGGCGUUCGACUCGCCCCCGGGAGAUUUUUUCCUCGAGCAA [U4A G19A A31U A62G] it was ≤ 0.026; in that of CUCACGGUAGCCAAGUUGGUUUAAGGCGCAUGACUUUAAUUUAUCACUACGAAAUCUUGAGAUCGGGCGUUCGACUCGCCCCCGGGAGAUUUUUUCCUCGAGCAA [U4A A31U], 0.0312. The value for CUUUCGGUAGCCAAGUUGGUUAAAGGCGCAAGACUUUAAUUUAUCACUACGAAAUCUUGAGAUCGGGCGUUCGACUCGCCCCCGGGAGAUUUUUUCCUCGAGCAA [C3U U22A] was 0.169; that for CUUUCGGUAGCCAAGUUGGUUCAAGGCGCAAGACUUUAAUUUAUCACUACGAAAUCUUGAGAUCGGGCGUUCGACUCGCCCCCGGGAGAUUUUUUCCUCGAGCAA [C3U U22C] was 0.304; that for CUCACGGUAGCCAAGUUGGUUUAAGGCGCGAGACUUUAAUUUAUCACUACGAAAUCUUGAGAUCGGGCGUUCGACUCGCCCCCGGGAGAUUUUUUCCUCGAGCAA [U4A A30G] was 0.0267. The value for CUCACGGUAGCCCAGUUGGUUUAAGGCGCAAGACUUUAAUUUAUCACUACGAAAUCUUGAGAUCGGGCGCUCGACUCGCCCUCGGGAGAUUUUUUCCUCGAGCAA [U4A A13C U70C C82U] was ≤ 0.026; that for CUCACGGUAGUCAAGUUGGUUUAAGGCGCAAGACUUUAAUUUAUCACUACGAAAUCUUGAGAUCGGGCGUUCGACUCGCCCCCGGGAGAUUUUUUCCUCGAGCAA [U4A C11U] was 0.0306. For the variant CUCACGGUAGCCAAGUUAGUUUAAGGCGCAAGACUUUAAUUUAUCACUACGAAAUCUUGAGAUCGGGCGUUCGACUAGCCCCCGGGAGAUUUUUUCCUCGAGCAA [U4A G18A C77A], the nonsense suppression is ≤ 0.026. In the case of CUCACGGUAGCCAAGUUGGUUUAAGGCGCAAGACUUUAAUUUAUCACUACGAAAUCAUGAGAUCGGGCGUUCGACUCGCCCCCGGGAGAUUUUUUCCUCGAGCAA [U4A U57A] it was ≤ 0.026; in that of CUCACGGUAGCCAAGUUGGAUUAAGGCGCAAGACUUUAAUUUAUCACUACGAAAUCUUGAGAUCGGGCGUUCGACUCGCCCCCGGGAGAUUUUUUCCUCGAGCAA [U4A U20A], 0.072; in that of CUCACGGUAGCCCAGUUGGUUUAAGGCGCAAGACUUUAAUUUAUCACUACGAAAUCUUGAGAUCGGGCGUUCGACUCGCCCCUCGGAGAUUUUUUCCUCGAGCAA [U4A A13C C83U G84C], ≤ 0.026.

Consider CUCACGGUAGCCAAGUUGGUUUAAGGCGCAAGACUUUAAUUUAUCACUACGAAAUCUUGAGAUCGGGCGUUCGACACGCCCCCGGGAGAUUUUUUCCUCGAGCAA [U4A U76A], for which the nonsense suppression stood at 0.0437. In the case of CUCACGGUAGCCAAGUUGGUUUAAGGCGCAAGACUUUAAUUUAUCACUACGAAAUCUUGAGAUCGGGCGUUCGACUCGCCCCCGGGAGAUUUUUUCCUCGAGCAA [U4A] it was 0.693. As for CUCACGGUAGCCAAGUUGGUUUAAGGCGCAAGACUUUAAUUUAUCACUACGAAAUCUUGUGAUCGGGCGUUCGACUCGCCCCCGGGAGAUUUUUUCCUCGAGCAA [U4A A60U], the nonsense suppression amounted to 0.52. As to CUCACGGUAGCCAAGUUGGCUUAAGGCGCAUGACUUUAAUUUAUCACUACGAAAUCUUGAGAUCGGGCGUGCGACUCGCACCCGGGAGAUUUUUUCCUCGAGCAA [U4A U20C A31U U71G C80A], the nonsense suppression was ≤ 0.026. With CUCACGGUAGCCAAGUUGGUUUAAGGCGCAAGACUUUAAUUUAUCACUACGAAAUCUUGAUAUCGGGCGUUCGACUCGCCCCCGGGAGAUUUUUUCCUCGAGCAA [U4A G61U], the nonsense suppression stood at 0.194.

As for CUUUCGGUAGCCAAGUUGGUUUAAGGCGCAAGACUUUAAUUUAUCACUACGAAAUCUCGAGAUCGGGCGUUCGACUCGCCCCCGGGAGAUUUUUUCCUCGAGCAA [C3U U58C], the nonsense suppression came to 0.202.
